The source made the active and inactive calls. The calls are words filed in the database; no cut-off is given here.
Experiments:
ASPC1 = assay: cells; assay type: functional; settings: Homo sapiens, ASPC1, 48 h
PC-3 [1] = assay: cells; assay type: functional; settings: Homo sapiens, PC-3, 48 h
A549 = assay: cells; assay type: functional; settings: Homo sapiens, A549, 48 h
MDA-MB-231 = assay: cells; assay type: functional; settings: Homo sapiens, MDA-MB-231, 48 h
[2] = Inhibition of HDAC in human HeLa cell nuclear extract using […] as substrate after 30 mins by fluorescence assay; assay type: cell-free
Summary of the method: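 HeLa nuclear extract was incubated with fluorometric HDAC substrate in assay buffer at 37°C for 30 min. Lysine developer was then added for a further 30 min at 37°C. Fluorescence was read at ex 355/em 460 nm. Negative controls lacked extract, substrate, or both.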

Mus musculus [3] = assay: Effect on HDAC1 expression in nude mouse xenografted with human PC3 cells at 20 and 40 mg/kg, ip administered every other day for 18 days measured twice weekly by hematoxylin/eosin staining based immunohistochemical analysis; assay type: functional, organism-based
Summary of the method: (§1)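 PC3 xenograft tumors were formalin-fixed and paraffin-embedded, then sectioned. Sections were deparaffinized and rehydrated, and endogenous peroxidase was quenched with 3% H2O2. Antigen retrieval used pH 9 buffer at 80°C overnight, followed by blocking with fat-free milk. Primary antibody (acetyl-histone H3, HDAC1 or HDAC2) was applied at 4°C overnight, then secondary antibody, then Mayer's hematoxylin counterstain. Separate sections received H&E staining.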

Homo sapiens [4] = organism: Homo sapiens; settings: at 1 µM
Histone deacetylase 4 = Histone deacetylase 4 (Homo sapiens, UniProt P56524); assay: Inhibition of recombinant human full length HDAC4 using Fluor-de-Lys as substrate after 60 mins by spectrofluorimetric analysis
Chain of Histone deacetylase 4 (P56524 whole entry): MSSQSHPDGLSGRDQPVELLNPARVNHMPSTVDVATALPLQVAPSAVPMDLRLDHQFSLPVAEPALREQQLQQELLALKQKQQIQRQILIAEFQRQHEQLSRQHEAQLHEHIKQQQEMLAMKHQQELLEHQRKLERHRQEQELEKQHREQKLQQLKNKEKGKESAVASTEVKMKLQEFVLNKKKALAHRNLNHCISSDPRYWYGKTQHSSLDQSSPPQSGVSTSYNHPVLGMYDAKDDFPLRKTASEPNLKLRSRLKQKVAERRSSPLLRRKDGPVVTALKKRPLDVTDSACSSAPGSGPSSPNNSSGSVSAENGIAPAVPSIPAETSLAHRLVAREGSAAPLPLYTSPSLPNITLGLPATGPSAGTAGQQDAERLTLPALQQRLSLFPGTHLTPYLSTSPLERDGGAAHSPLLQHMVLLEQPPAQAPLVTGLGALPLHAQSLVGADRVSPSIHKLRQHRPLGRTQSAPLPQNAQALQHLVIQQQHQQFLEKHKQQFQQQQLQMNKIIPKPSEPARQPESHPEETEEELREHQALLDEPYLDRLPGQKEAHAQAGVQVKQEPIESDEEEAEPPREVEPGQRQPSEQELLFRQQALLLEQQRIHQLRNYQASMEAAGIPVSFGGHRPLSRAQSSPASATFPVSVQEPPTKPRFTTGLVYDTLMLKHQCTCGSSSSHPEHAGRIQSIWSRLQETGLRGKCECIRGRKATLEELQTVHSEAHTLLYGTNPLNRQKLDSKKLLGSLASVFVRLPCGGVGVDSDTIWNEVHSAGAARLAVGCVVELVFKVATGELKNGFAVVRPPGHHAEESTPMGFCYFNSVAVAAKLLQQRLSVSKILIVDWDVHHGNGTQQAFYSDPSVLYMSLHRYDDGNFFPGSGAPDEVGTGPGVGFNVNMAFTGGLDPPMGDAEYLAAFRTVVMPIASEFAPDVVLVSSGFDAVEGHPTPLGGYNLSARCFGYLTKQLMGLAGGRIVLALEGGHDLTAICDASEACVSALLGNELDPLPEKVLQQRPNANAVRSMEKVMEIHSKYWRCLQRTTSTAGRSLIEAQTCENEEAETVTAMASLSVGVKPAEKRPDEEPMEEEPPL

Mus musculus [5] = assay: Toxicity in nude mouse xenografted with human PC3 cells assessed as weight loss at 20 to 40 mg/kg, ip administered every other day for 18 days; assay type: organism-based; settings: in vivo, 432 h
Summary of the method: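 Male nude mice carried s.c. PC3 flank xenografts (1 × 10^7 cells with Matrigel). They received i.p. vehicle, 20 mg/kg or 40 mg/kg every other day for 18 days, and body weight (g) was tracked over the study.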

Homo sapiens [6] = organism: Homo sapiens; settings: at 1 µM; remark: listed apart in the source
Histone deacetylase 1 = Histone deacetylase 1 (Homo sapiens, UniProt Q13547); assay: Inhibition of recombinant human full length HDAC1 using Fluor-de-Lys as substrate after 60 mins by spectrofluorimetric analysis
Chain of Histone deacetylase 1 (Q13547 whole entry): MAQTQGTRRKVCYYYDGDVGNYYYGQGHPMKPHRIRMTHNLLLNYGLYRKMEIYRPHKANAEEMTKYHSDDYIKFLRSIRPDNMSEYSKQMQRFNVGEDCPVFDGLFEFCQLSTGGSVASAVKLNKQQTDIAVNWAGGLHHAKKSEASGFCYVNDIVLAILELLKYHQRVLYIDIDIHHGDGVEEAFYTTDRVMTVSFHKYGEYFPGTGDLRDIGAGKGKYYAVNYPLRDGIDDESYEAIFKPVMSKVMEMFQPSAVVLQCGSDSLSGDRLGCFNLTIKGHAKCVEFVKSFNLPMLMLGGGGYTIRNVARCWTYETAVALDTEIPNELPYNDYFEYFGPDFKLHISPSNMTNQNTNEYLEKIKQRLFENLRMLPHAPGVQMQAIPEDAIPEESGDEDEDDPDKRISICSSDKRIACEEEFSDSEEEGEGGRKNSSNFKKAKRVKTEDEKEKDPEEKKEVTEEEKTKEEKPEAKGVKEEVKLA

PC-3 [7] = assay: Antitumor activity against human PC3 cells xenografted in nude mouse assessed as reduction in tumor volume administered ip every other day for 18 days measured twice weekly; assay type: functional, organism-based
Summary of the method: (§2)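 Male nude mice were implanted s.c. in the flank with PC3 cells (1 × 10^7 per mouse) mixed with Matrigel. Dosing began at a tumor size of about 100 mm³ and was given i.p. every other day for 18 days. Tumors were measured by caliper twice weekly, and volume was calculated as length × width²/2. %TGI was derived from mean tumor volume against the vehicle group, compared by one-way ANOVA.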

Mus musculus [8] = assay: Downregulation of HDAC2 expression in nude mouse xenografted with human PC3 cells at 40 mg/kg, ip administered every other day for 18 days measured twice weekly by hematoxylin/eosin staining based immunohistochemical analysis; assay type: functional, organism-based
Summary of the method: as §1

PC-3 [9] = assay: Antitumor activity against human PC3 cells xenografted in nude mouse assessed as tumor growth inhibition at 20 mg/kg, ip administered every other day for 18 days measured twice weekly; assay type: functional; settings: PC-3, ip, 432 h, read-out: TGI
Summary of the method: as §2

Histone deacetylase 2 = Histone deacetylase 2 (Homo sapiens, UniProt Q92769); assay: Inhibition of recombinant human full length HDAC2 using Fluor-de-Lys as substrate after 60 mins by spectrofluorimetric analysis
Chain of Histone deacetylase 2 (Q92769 whole entry): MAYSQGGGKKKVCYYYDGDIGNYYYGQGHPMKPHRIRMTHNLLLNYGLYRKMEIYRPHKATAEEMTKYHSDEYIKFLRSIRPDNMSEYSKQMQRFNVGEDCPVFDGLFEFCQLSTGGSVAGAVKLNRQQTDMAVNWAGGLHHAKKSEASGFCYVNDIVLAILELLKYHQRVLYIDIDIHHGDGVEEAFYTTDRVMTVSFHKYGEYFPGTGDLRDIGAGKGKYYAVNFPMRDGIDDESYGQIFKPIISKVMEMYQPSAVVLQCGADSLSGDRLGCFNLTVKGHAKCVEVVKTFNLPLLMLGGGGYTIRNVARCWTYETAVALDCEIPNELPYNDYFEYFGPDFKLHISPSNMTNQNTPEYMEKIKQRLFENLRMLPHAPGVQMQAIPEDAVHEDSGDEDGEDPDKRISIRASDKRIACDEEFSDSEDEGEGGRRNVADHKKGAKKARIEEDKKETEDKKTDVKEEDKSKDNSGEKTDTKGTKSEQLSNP

Mus musculus [10] = assay: In-vivo inhibition of HDAC in ip dosed nude mouse xenografted with human PC3 cells assessed as upregulation of acetyl-histone 3 expression by hematoxylin/eosin staining based immunohistochemical analysis; assay type: functional, organism-based
Summary of the method: as §1

PC-3 [11] = assay: Antitumor activity against human PC3 cells xenografted in nude mouse assessed as tumor growth inhibition at 40 mg/kg, ip administered every other day for 18 days measured twice weekly; assay type: functional; settings: PC-3, ip, 432 h, read-out: TGI
Summary of the method: as §2

[12] = biological target: T1, Protein deacetylase HDAC6 (Homo sapiens, UniProt Q9UBN7); assay: Inhibition of recombinant human full length HDAC6 using Fluor-de-Lys as substrate after 60 mins by spectrofluorimetric analysis
T1 sequence (Q9UBN7 whole entry): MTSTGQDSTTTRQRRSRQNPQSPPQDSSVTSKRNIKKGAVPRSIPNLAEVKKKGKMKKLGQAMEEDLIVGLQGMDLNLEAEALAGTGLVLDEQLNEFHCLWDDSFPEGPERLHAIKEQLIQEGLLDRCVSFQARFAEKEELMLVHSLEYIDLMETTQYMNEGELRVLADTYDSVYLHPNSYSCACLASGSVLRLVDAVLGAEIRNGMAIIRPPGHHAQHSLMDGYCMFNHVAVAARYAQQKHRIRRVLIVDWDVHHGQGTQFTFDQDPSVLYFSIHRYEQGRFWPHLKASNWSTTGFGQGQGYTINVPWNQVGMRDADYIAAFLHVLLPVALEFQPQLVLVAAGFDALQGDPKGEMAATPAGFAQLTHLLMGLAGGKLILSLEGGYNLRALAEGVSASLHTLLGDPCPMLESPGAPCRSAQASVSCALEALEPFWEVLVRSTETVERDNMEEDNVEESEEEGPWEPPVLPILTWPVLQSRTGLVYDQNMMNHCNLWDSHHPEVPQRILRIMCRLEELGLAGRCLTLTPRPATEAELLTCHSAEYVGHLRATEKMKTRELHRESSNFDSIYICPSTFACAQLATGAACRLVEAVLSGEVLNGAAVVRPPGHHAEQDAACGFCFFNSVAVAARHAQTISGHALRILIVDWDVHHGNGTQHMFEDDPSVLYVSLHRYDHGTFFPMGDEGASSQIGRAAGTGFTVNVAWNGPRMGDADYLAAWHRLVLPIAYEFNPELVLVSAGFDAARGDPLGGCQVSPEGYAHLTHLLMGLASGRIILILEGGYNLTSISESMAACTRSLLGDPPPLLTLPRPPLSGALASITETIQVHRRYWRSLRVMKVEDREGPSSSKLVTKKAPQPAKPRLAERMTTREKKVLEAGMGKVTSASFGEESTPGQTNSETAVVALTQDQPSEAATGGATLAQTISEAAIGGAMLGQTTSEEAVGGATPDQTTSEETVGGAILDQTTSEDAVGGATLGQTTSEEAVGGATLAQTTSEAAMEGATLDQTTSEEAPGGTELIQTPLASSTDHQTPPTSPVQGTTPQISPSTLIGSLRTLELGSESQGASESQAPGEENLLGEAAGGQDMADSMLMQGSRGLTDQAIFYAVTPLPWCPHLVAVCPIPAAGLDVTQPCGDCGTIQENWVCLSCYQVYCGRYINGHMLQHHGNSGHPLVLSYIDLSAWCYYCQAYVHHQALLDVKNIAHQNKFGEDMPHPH

Histone deacetylase 8 = biological target: T2, Histone deacetylase 8 (Homo sapiens, UniProt Q9BY41); assay: Inhibition of recombinant human full length HDAC8 using Fluor-de-Lys as substrate after 60 mins by spectrofluorimetric analysis
T2 sequence (Q9BY41 whole entry): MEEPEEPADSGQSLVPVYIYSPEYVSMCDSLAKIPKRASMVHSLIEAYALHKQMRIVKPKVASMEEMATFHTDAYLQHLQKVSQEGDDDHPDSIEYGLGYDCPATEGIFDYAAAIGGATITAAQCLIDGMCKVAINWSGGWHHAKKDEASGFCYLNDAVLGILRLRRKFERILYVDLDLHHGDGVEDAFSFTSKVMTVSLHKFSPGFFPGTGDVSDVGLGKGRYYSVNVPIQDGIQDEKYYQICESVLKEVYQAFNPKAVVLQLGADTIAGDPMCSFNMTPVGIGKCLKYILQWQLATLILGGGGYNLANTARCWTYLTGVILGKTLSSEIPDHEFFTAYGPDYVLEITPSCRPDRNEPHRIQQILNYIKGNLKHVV

| SMILES | GI50 (ASPC1) [nM] | GI50 (PC-3 [1]) [nM] | GI50 (A549) [nM] | GI50 (MDA-MB-231) [nM] | IC50 [2] [nM] | also measured |
| --- | --- | --- | --- | --- | --- | --- |
| O=C(/C=C/c1ccc(S(=O)(=O)NCCc2ccc3[nH]ccc3c2)cc1)NO | 3970 | 310 | 600 | 9910 | 76.1 |  |
| O=C(/C=C/c1ccc(S(=O)(=O)Nc2cccc3[nH]ccc23)cc1)NO | > 10000 | 3490 | > 10000 | > 10000 | > 1000 |  |
| Nc1ccccc1NC(=O)c1ccc(CNC(=O)OCc2cccnc2)cc1 [ENTINOSTAT] | 6900 | 430 | 5760 | 1410 | > 1000 |  |
| O=C(CCCCCCC(=O)Nc1ccccc1)NO [VORINOSTAT] |  |  |  |  | 131 |  |
| O=C(/C=C/c1cccc(S(=O)(=O)Nc2ccccc2)c1)NO [BELINOSTAT] | 650 | 310 | 230 | 280 | 81 | IC50 (Histone deacetylase 4): > 1000 nM |

Now those with a lower IC50 [2], led by results:

| GI50 (ASPC1) [nM] | GI50 (PC-3 [1]) [nM] | GI50 (A549) [nM] | GI50 (MDA-MB-231) [nM] | IC50 [2] [nM] | SMILES | also measured |
| --- | --- | --- | --- | --- | --- | --- |
| 12500 | 2880 | 4350 | 5850 | 60 | COc1ccc(S(=O)(=O)n2ccc3c(CCNS(=O)(=O)c4ccc(/C=C/C(=O)NO)cc4)cccc32)cc1 |  |
| 4560 | 860 | 1650 | 3550 | 7.17 | O=C(/C=C/c1ccc(S(=O)(=O)NCc2cccc3[nH]ccc23)cc1)NO |  |
| 3850 | 310 | 870 | 2060 | 30.4 | O=C(/C=C/c1cccc(S(=O)(=O)NCCc2cccc3[nH]ccc23)c1)NO |  |
| 240 | 140 | 250 | 320 | 8.56 | O=C(/C=C/c1ccc(S(=O)(=O)NCCc2cccc3[nH]ccc23)cc1)NO | Activity (Mus musculus [3]): inactive; inhibition (Homo sapiens [4]): Active; IC50 (Histone deacetylase 4): > 100 nM; Activity (Mus musculus [5]): Non-Toxic; inhibition (Homo sapiens [6]): Active; IC50 (Histone deacetylase 1): 1.28 nM; Activity (PC-3 [7]): Dose-dependent effect; Activity (Mus musculus [8]): Active; inhibition in vivo at 20 mg/kg (PC-3 [9]): 51.6%; IC50 (Histone deacetylase 2): 0.9 nM; Activity (Mus musculus [10]): Dose-dependent effect; inhibition in vivo at 40 mg/kg (PC-3 [11]): 62.2%; IC50 [12]: 8.32 nM; IC50 (Histone deacetylase 8): > 100 nM |
| 160 | 150 | 250 | 80 | 14.3 | Cn1ccc2c(CCNS(=O)(=O)c3ccc(/C=C/C(=O)NO)cc3)cccc21 | IC50 (Histone deacetylase 4): > 100 nM; IC50 (Histone deacetylase 1): 1.34 nM; IC50 (Histone deacetylase 2): 0.53 nM; IC50 [12]: 6.8 nM; IC50 (Histone deacetylase 8): > 100 nM |
| 2780 | 330 | 820 | 2470 | 52.2 | O=C(/C=C/c1cccc(S(=O)(=O)NCCc2ccc3[nH]ccc3c2)c1)NO |  |
